# Most compounds without a hit are left out; they make up all but 5.1% or so of the library.
# STAT1 inh = STAT1 signaling inhibition. NIH 3T3 STAT1-luciferase reporter, IFN-gamma, luminescence. inhibition, % at 5.5 µM. 0.35% of 200,000 active. AID 920;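 active = inhibition above a set limit, the mean inhibition across all tested compounds plus 3 SD, cut at about 34% in these data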;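 note: 0% = IFN-gamma with DMSO and 100% = IFN-gamma with 300 µM nifuroxazide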
# NF-kB expr up = compounds increasing NF-kB expression in human neuronal cells. NF-kB reporter expression; active compounds read high. fold change at 12.5 µM. 1.6% of 190,000 active. AID 1239; in the data active = fold change above about 3.3
# STAT1 act = increases IFN-gamma driven STAT1 reporter signal | NIH 3T3 STAT1-luciferase reporter, luminescence; 100% = IFN-gamma alone, no compound | activation (% of control), % at 5.5 µM | 2.6% of 200,000 active | AID 932;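 active = activation above the screen-wide mean activation plus 3 SD, cut at about 130% in these data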;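 note: raw ratio to IFN-gamma control signal so 100% means no change and 0% no light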
# STAT3 blocker = reduces IL-6 driven STAT3 reporter signal. U3A cells, IL-6 STAT3-luciferase reporter, luminescence; host cell line lacks STAT1. inhibition, % at 5.5 µM. 0.89% of 190,000 active. AID 862;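 active = inhibition above the mean inhibition across all screened compounds plus 3 SD, cut at about 44% in these data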;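 note: 0% = DMSO only wells and 100% = 100 µM nifuroxazide control wells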
# STAT3 activator = STAT3 signaling activation | U3A cells, IL-6 STAT3-luciferase reporter, luminescence; 100% = signal with IL-6 EC80 alone | 0.91% of 190,000 active | activation (% of control), % at 5.6 µM | AID 871;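 active = activation above the screen-wide mean of compound activation plus 3 SD, cut at about 130% in these data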;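 note: 0% = background luminescence of wells with medium and substrate only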
#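 Test system: Human STAT1-deficient U3A cells with stable STAT3-luciferase reporter | Also added: Interleukin-6, 33 ng/mL | Timing: Compound pre-incubation 1 h before IL-6, then 6 h stimulation at 37 °C | Technique: Luciferase reporter luminescence | Read-out: Percent of IL-6-only median luminescence | Benchmarks: IL-6-only wells as 100% reference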
# APP 5'UTR act = APP 5'UTR luciferase reporter activation; SH-SY5Y APP 5'UTR luciferase reporter, luminescence; zero percent = DMSO vehicle wells; activation, % at 2 µM; 1% of 190,000 active; AID 1276;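 active = activation above a set limit, based on mean plus 3 SD of controls, cut at about 140% in these data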
# An asterisk follows results filed as active; . = no result shown.
SMILES,STAT1 inh,NF-kB expr up,STAT1 act,STAT3 blocker,STAT3 activator,APP 5'UTR act
Cn1nnc2cc(C(=O)Nc3cccnc3)ccc21,-8,1.2,107,22,85,19
Brc1ccc(/C=N/Nc2ccccn2)cc1,-38,3,138*,22,85,58
CCCCCCOc1ccc(N2C(=O)CC(SC(=NCC)NCC)C2=O)cc1 (stereo not given),-1,1.3,99,5,98,8
CCn1cnc2sc(C(=O)Oc3cccc(C)c3)c(C)c2c1=O,-36,1.8,132*,24,88,10
C/C(N)=C(/C#N)C(=O)CSc1nc2ccccc2n1CC(C)C,3,0.96,96,8,95,-15
Cc1ccccc1NC(=O)C1Cc2ccccc2C(=O)O1 (stereo not given),-9,3.3*,108,23,84,-1
COc1cccc(Nc2nc(N)nc(-c3oc4ccccc4c3C)n2)c1,-38,1.3,134*,-24,123,-76
CCOC(=O)c1c(NC(=O)c2ccc(N3C(=O)[C@@H]4[C@H](C3=O)[C@H]3C=C[C@@H]4C3)cc2)sc2c1CCCC2,6,0.51,95,0,103,-14
Cc1cc(-c2ccc(F)cc2)nc2cc(C(N)=O)nn12,1,0.85,99,-14,110,-11
Cc1ccccc1C(=O)Nc1nnc(-c2ccco2)s1,44*,3.7*,59,69*,42,141*
C/C(Cn1cnc([N+](=O)[O-])n1)=N\NC(=O)c1ccc(O)cc1O,-1,1.3,99,1,102,28
N#CCCN(C(=O)COc1ccc(Cl)cc1Cl)c1ccccc1,-1,1.1,103,-12,107,0
O=c1ccn(-c2ccccc2)[nH]1,2,1.2,99,4,105,-15
CCOc1ccc(CN(C)CC(=O)NCc2ccccc2Cl)cc1,0,1.1,100,-5,109,2
CCn1c(NC(C)=O)nc2ccccc21,2,1.1,101,0,101,12
Cc1ccc(/C=N/Nc2nnc(Cl)c3ccccc23)cc1,-34,9.3*,131*,-4,107,159*
O=C(CCCSc1nc2ccccc2[nH]1)Nc1nnc(C2CC2)s1,0,1.1,100,-2,107,5
COc1ccc(Oc2nccc(-c3ccc(F)cc3)c2C#N)cc1,-21,1.1,119,4,98,3
O=c1[nH]c(=O)n(Cc2ccco2)c2c1C(C(F)(F)F)(C(F)(F)F)N=C(c1ccc(F)cc1)N2,45*,0.99,59,51*,60,-33
Cc1ccc2[nH]c3c(N4CCc5ccccc5C4)ncnc3c2c1,33,0.39,71,73*,43,10
COc1cc(NC(=O)c2cc(-c3cccs3)on2)cc(OC)c1OC,-1,1.1,100,14,92,-2
Cc1ccc(NC(=O)C2Cc3ccccc3C(=O)O2)cc1 (stereo not given),-39,1.7,135*,13,92,52
CCOC(=O)c1ccc2c(c1)N(CC#N)C(=O)C(C)(C)O2,0,1.6,99,10,101,0
O=c1[nH]c(-c2cccnc2)nc2sc(-c3ccccc3)cc12,-19,0.97,114,11,93,-75
O=C(Nc1ccccc1)c1ccc(-c2ccc(F)cc2)s1,-50,2.2,143*,-3,109,75
SMILES,STAT1 inh,NF-kB expr up,STAT1 act,STAT3 blocker,STAT3 activator,APP 5'UTR act
Cc1cc(S(=O)(=O)Nc2c(C(=O)O)[nH]c3ccccc23)ccc1F,5,1,96,-34,135*,-4
CN=c1scc(C)n1/N=C/c1ccc(O)cc1O,56*,3.8*,49,61*,52,156*
C/C(=N\NC(=O)C1CC1)c1cccs1,1,1.8,99,-6,109,-7
COc1ccccc1C/C(N)=N/OC(=O)c1cccs1,0,0.95,99,5,102,4
CCc1c(C)nc(SCC(N)=O)c(C#N)c1C,-6,1,104,2,98,.
COc1ccc2nc(SCc3cccc(C)c3)nc(C)c2c1,-33,3.5*,130*,-6,105,73
Cc1ccccc1NC(=O)/C=C/c1cccs1,-34,.,129*,10,95,60
CCCOc1ccc(-c2cnc(N)s2)cc1,-37,2.2,133*,12,92,88
Cc1ccc(C(=O)Oc2oc(-c3ccccc3)nc2C=Nc2ccc(N(C)C)cc2)cc1,-55,1.1,149*,9,93,146*
CC(=O)OCC(=O)NCC(=O)c1c[nH]c2ccccc12,6,1.2,94,-19,113,7
O=Cc1ccc(-c2nc3ccccc3s2)o1,-31,2.8,130*,23,82,143*
O=[N+]([O-])c1ccc(/C=C/c2ccc3cccc([N+](=O)[O-])c3n2)cc1,-14,1.1,112,17,87,-12
Cc1ccc(NC(=O)CSc2nc3c([nH]c4ccccc43)c(=O)n2C)cc1,16,1.1,85,-5,112,-17
Cc1ccc2ccc(C3C(=O)c4ccccc4C3=O)nc2c1,-45,.,142*,-74,165*,145*
Cc1ccc(NC(=O)CCNC(=O)c2ccco2)cc1F,2,1.1,97,8,95,3
CCN=c1scc(-c2ccco2)n1/N=C/c1ccc(OC)c(O)c1,11,4*,90,24,84,182*
CCCN(CCC)CC(O)Cn1cc(/C=C/C(=O)c2ccccc2)c2ccccc21 (stereo not given),-9,0.93,107,-2,109,20
Cc1ccc2nc3ccc(N4CCCC4)nn3c(=O)c2c1,-37,1.7,134*,9,97,100
Cc1cc(NC(=O)COC(=O)c2ccco2)no1,1,1.4,96,6,99,11
Cc1cc(/C=C2/SC(=S)N(c3ccc([N+](=O)[O-])cc3)C2=O)c(C)n1-c1cccnc1,4,0.43,96,2,102,-13
Cn1c(=O)c(C(=O)Nc2cccnc2)c(O)c2ccccc21,-15,.,114,-36,134*,8
Cc1cccc(NC(=S)N/N=C/c2c[nH]c3ccccc23)c1,-36,1.9,132*,-7,104,-87
CC(=O)Nc1ccccc1NC(=O)C/C(C)=N/NC(=O)c1ccccn1,-36,1.4,131*,2,101,104
CCCc1c(C)c2cccc(C)c2[nH]c1=O,1,1.3,99,29,81,2
Cn1c(-c2ccc3ccccc3n2)nc2cnccc21,-36,2,133*,-2,110,109
O=c1/c(=C\c2cccn2-c2ccccc2)sc2nc3ccccc3n12,-8,0.67,108,8,99,75
